STAT1 inh = STAT1 signaling inhibition. NIH 3T3 STAT1-luciferase reporter, IFN-gamma, luminescence. inhibition, % at 5.5 µM. hit rate 0.35% among 200,000;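 active means inhibition above a set limit, the mean inhibition across all tested compounds plus 3 SD, cut at about 34% in these data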
STAT1 activator = STAT1 signaling activation; NIH 3T3 STAT1-luciferase reporter, IFN-gamma, luminescence; 100% = IFN-gamma alone, no compound; activation (% of control), % at 5.5 µM; hit rate 2.6% among 200,000; AID 932;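 active means activation above the screen-wide mean activation plus 3 SD, cut at about 130% in these data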
STAT3 act = STAT3 signaling activation | U3A cells, IL-6 STAT3-luciferase reporter, luminescence; 100% = signal with IL-6 EC80 alone | activation (% of control), % at 5.6 µM | hit rate 0.91% among 190,000;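 active means activation above the screen-wide mean of compound activation plus 3 SD, cut at about 130% in these data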
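Detection: reporter luminescence signal / Assay system: STAT1-lacking human U3A cells, STAT3 luciferase reporter / Incubation: compound pre-incubation 1 h before IL-6, then 6 h stimulation at 37 °C / Control set: IL-6-only high control / Read-out: % activation relative to IL-6 control / Probe or stimulus: Interleukin-6, 33 ng/mL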
APP 5'UTR act = activates APP 5'UTR luciferase reporter | hit rate 1% among 190,000 | activation, % at 2 µM | SH-SY5Y APP 5'UTR luciferase reporter, luminescence; zero percent = DMSO vehicle wells;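 active means activation above a set limit, based on mean plus 3 SD of controls, cut at about 140% in these data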
NF-kB neuron act = NF-kB expression increase, human neuronal cells. NF-kB reporter expression; hits give high values. hit rate 1.6% among 190,000. AID 1239. fold change at 12.5 µM; in the data active means fold change above about 3.3
STAT3 blocker = inhibitors of IL-6 induced STAT3 signaling | U3A cells, IL-6 STAT3-luciferase reporter, luminescence; host cell line lacks STAT1 | inhibition, % at 5.5 µM | hit rate 0.89% among 190,000;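 active means inhibition above the mean inhibition across all screened compounds plus 3 SD, cut at about 44% in these data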
Large screens that a line does not name were inactive. Only some compounds are listed: those with a hit (about 5.1% of all), similar ones and a draw of the others.

Cc1ccc2c(c1)N(CC(=O)N1CCN(c3nc4ccccc4s3)CC1)C(=O)C(C)O2 (configuration not stated)	none
O=C(c1ccc(Cl)cc1)c1cnc(Nc2ccccc2Cl)s1	STAT1 activator 145
CO/N=C/c1cccn1-c1nccc(N(C)C)c1C#N	none
Cc1ccc(-c2nn(-c3ccccc3)cc2/C=N/NC(=O)c2ccncc2)o1	APP 5'UTR act 157.7
O=C(Nc1ccc2c(c1)OCCO2)c1cccc2nc3ccccc3nc12	none
COC(=O)c1cc(-c2ccc(NC(C)=O)cc2)nc2ccccc12	none
CC(C)Cc1nnc(NC(=O)Nc2ccccc2)s1	STAT1 activator 146.6
CC(=O)c1cccc(NC(=O)C2C3C=CC(C3)C2C(=O)O)c1 (configuration not stated)	none
CN(CC(O)Cn1cnc2c1c(=O)n(C)c(=O)n2C)c1ccccc1 (configuration not stated)	none
O=C(Nc1ccccc1F)c1ccco1	none
COc1ccc(C(=O)/C=C2\NCC3c4ccccc4CCN3C2=O)cc1 (configuration not stated)	STAT3 act 135
COc1ccc(N=Cc2nc(-c3ccccc3)oc2OC(=O)c2ccccc2)cc1	STAT1 activator 132
O=C(NC1CCCCC1)C(c1ccc2ncccc2c1)N(Cc1ccc(F)cc1)C(=O)c1cccs1 (configuration not stated)	none
Cc1cc(N2CCCC2)ccc1/C=C1\NC(=S)N(C)C1=O	STAT1 activator 129.3
Oc1ccc(Nc2nc(-c3cccs3)cs2)cc1	none
Cc1nc(NCc2ccco2)c2c3c(sc2n1)CCC3	STAT1 activator 150, STAT3 act 167
O=C(CCc1nnc(-c2ccsc2)o1)N1CCc2c(Cl)cccc2C1	STAT1 activator 129
COc1cc(C(=O)Nc2ccc3c(c2)OCCO3)ccc1OC(F)F	STAT1 activator 140, NF-kB neuron act 3.4
COc1cc(C)ccc1OCCOc1ccccc1Cl	none
CC(=O)/C(=N\Nc1ccccc1)Sc1cccc2cccnc12	none
Cc1nc(SCc2ccc(Cl)cc2)ncc1C(=O)O	NF-kB neuron act 6.4
COc1ccc(C(=O)Nc2ccc3c(c2)nc2n3CCSC2)cc1	none
CCc1cc2c(=O)n(CC(=O)NCCc3ccc(OC)c(OC)c3)cnc2s1	none
O=S1(=O)C=C(Sc2nc3ccccc3s2)c2ccccc21	STAT3 act 134.5
Cc1c(/C(O)=C2/C(=O)C(=O)N(CCN3CCOCC3)C2c2cccs2)cnn1-c1ccccc1 (configuration not stated)	STAT1 activator 143
O=S(=O)(c1cccs1)N1CCC(CO)(Cc2ccc(Cl)cc2)CC1	none
CCc1ccc2oc(-c3cc(N)ccc3Cl)nc2c1	STAT1 activator 131.3, APP 5'UTR act 160.0
CC1=C(C(=O)OC(C)(C)C)C(c2cccs2)NC(=O)N1 (configuration not stated)	none
CCC(C)(C(=O)NC1CCCCC1)N(CC1CCCO1)C(=O)Cc1cccs1 (configuration not stated)	none
Cc1nc2ccc(NC(=O)c3ccc(Cl)s3)cc2s1	STAT1 activator 145.9
O=C(CC12CC3CC(CC(C3)C1)C2)Nc1ccccc1N1CCOCC1	none
CCC(CC)C(=O)OCC(=O)Nc1cccc([N+](=O)[O-])c1	none
O=C(Nc1ccc(Cl)cn1)Nc1ccccc1F	STAT1 activator 139
CC1(C)CC(=O)C(C=Nc2ccc(NC3=C(C#N)C(=O)CC(C)(C)C3)cc2)=C(O)C1	none
COc1cccc(N2CCN(c3cnc4ccccc4n3)CC2)c1	STAT1 activator 134.4
O=C1CCC(=O)N1c1ccc(-c2nc3ccccc3s2)cc1	STAT1 inh 68, STAT3 blocker 86
CCCCn1c(N)c(C(=S)NC(=O)CC(C)(C)C)c(=O)n(C)c1=O	none
CCN(c1ccccc1)S(=O)(=O)c1ccc(NC(=O)c2ccco2)cc1	none
Cc1nc(C(=O)N2CCc3c([nH]c4ccccc34)C2c2cc(F)ccc2F)cs1 (configuration not stated)	STAT3 act 134
COc1ccc(C(CC(=O)Nc2cc(OC)cc(OC)c2)n2cccc2)cc1 (configuration not stated)	none
O=C(NC(=S)Nc1ccc(N2CCCCC2)cc1)c1ccco1	STAT1 activator 132
Cc1ccc(/C=C/C(=O)Nc2nccs2)o1	STAT1 activator 148.3
CCOCCCNC(C(=O)Nc1ccc(OC)c(Cl)c1)c1ccccc1 (configuration not stated)	APP 5'UTR act 169.4
O=C(N/N=C/c1cccs1)c1cncc(Br)c1	none
O=C1CCC/C1=C/Nc1ccc2c(c1)OCO2	none
CN(C)c1ccc(NC(=S)NC(=O)/C=C/c2ccc(Cl)cc2)cc1	STAT1 activator 142
C/C(=N\Nc1cccc2cccnc12)c1ccc(C)cc1	STAT1 activator 136.8, APP 5'UTR act 136.7, NF-kB neuron act 4.24
CCn1c(=N)c(C(=O)NC)cc2c(=O)n3cccc(C)c3nc21	none (no result: STAT1 inh, STAT1 activator, STAT3 act, NF-kB neuron act, STAT3 blocker)
COc1cc(OC)cc(C(=O)Nc2c(C)nn(-c3ccccc3)c2C)c1	none
CCc1ccc(C(=O)COC(=O)c2n[nH]c3ccccc23)cc1	NF-kB neuron act 5.5
c1ccc(-c2cc(N3CCCCCC3)n[nH]2)cc1	STAT1 activator 130.1
CN1/C(=C/C(=O)c2cccs2)Sc2ccccc21	STAT1 activator 140.3, STAT3 act 162.9, NF-kB neuron act 5.26
COc1ccc([N+](=O)[O-])cc1NCc1ccccc1	STAT1 activator 143
O=C(Nc1ccccc1C(=O)O)c1ccc(Cl)c(S(=O)(=O)N2CCOCC2)c1	STAT1 inh 51
O=C(CN1C(=O)NC2(CCCCC2)C1=O)Nc1ccc2c(c1)CCC2	STAT3 act 134
CC(C)C(OC(=O)/C=C/c1ccc2c(c1)OCO2)C(=O)NC(N)=O (configuration not stated)	none
CN1C(=O)C2C(c3ccc(N(C)C)cc3)=NN(Cc3ccccc3)C2C1=O (configuration not stated)	none
CCCCCCCCCCC(=O)NNC(=O)c1c(O)c2ccccc2n(CC)c1=O	none
O=C(Nc1ncc2c(n1)-c1ccccc1CC2)c1cccs1	none
O=C(Nc1ccc2c(c1)nc1n2CCSC1)c1ccccc1	NF-kB neuron act 3.33
Cn1cc(/C=C2/SC(=O)N(c3ccccc3)C2=O)c2ccccc21	STAT1 activator 132, STAT3 act 172
CN(/N=C\c1ccc(O)c(O)c1)c1nc(-c2ccccc2)cc(-c2ccccc2)n1	none
Cc1ccc2nc(NC(=O)c3ccc(-c4nc5ccccc5s4)s3)sc2c1	none
Cc1nc(Nc2nc3ccccc3o2)nc(C)c1C	APP 5'UTR act 143
COC(=O)CCCn1c(C)cc(C(=O)CCl)c1C	NF-kB neuron act 3.6
CC1Cn2c(nc(=O)c3c2NCN(CCc2ccccc2)C3)S1 (configuration not stated)	none
COc1ccc(Oc2nnc(C)c3ccccc23)cc1	STAT1 activator 130, NF-kB neuron act 3.5
Nc1ccc(O)cc1C(=O)OCC(=O)c1ccc(C2CCCCC2)cc1	NF-kB neuron act 6.77
CN(C)c1ccc(CNc2nc(-c3ccccc3)nn2S(C)(=O)=O)cc1	none
O=C(OCc1ccccc1F)c1ccc2c(c1)-c1ccccc1C2=O	NF-kB neuron act 4.13
Cc1c(NC(=S)NC(=O)c2cc3ccccc3o2)c(=O)n(-c2ccccc2)n1C	none
COc1ccc(Nc2cc(Cl)nc(N)n2)cc1OC	none
